In the library only some 3.5% were active in any assay of this set; here they are far more common.
RGS4 pot: RGS4 potentiation or activation; HEK293 M3R/inducible RGS4, carbachol calcium flux Fluo4; hits give low values; B-score at 10 µM; 0.92% of 310,000 active; AID 463111;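 active means B-score of the integrated calcium signal more than 4 SD below the library mean, with starting fluorescence not abnormally high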;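 further: negative B-score means reduced calcium response which marks RGS4 activation or potentiation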
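Material: Inducible-RGS4 HEK293 cells carrying M3 receptor; also added: carbachol at ECmax as muscarinic agonist stimulus; incubation: compound preincubation 20 min at room temperature before agonist; signal: Fluo4-AM (2 µM) calcium-flux fluorescence, kinetic read; measure: integrated calcium ratio converted to B score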
MrgX1 antagonist: antagonists of human MrgX1 receptor; MRGX1-HEK293 calcium flux, Fluo-4, BAM8-22 antagonism; hits give low values; B-score at 10 µM; 1.3% of 310,000 active;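 active means calcium-response B-score plate-corrected more than 3 library SD below zero, starting fluorescence within 5 deviations, no agonist response on first addition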;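 further: peak minus trough fluorescence over baseline after final BAM8-22 challenge near maximal dose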
Target sequence (Q96LB2 whole entry, looked up): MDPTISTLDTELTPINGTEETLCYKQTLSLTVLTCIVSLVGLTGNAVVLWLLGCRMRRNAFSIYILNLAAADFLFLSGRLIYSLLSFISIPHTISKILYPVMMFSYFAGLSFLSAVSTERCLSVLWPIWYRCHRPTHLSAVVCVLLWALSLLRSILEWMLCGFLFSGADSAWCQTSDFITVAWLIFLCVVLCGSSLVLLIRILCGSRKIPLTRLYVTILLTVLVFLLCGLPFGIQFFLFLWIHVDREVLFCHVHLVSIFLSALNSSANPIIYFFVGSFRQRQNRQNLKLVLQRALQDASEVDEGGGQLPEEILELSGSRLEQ
MrgX1 PAM: human MrgX1 positive allosteric modulation, primary screen; Q96LB2; B-score at 10 µM; 0.63% of 310,000 active; MrgX1-HEK293, Fluo-4 calcium flux, FDSS; hits give high values;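 active means plate-corrected calcium response at least 3 library SD above typical, normal starting fluorescence, not activating the receptor alone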;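 further: compound read alongside a low EC10 to EC30 dose of BAM8-22 agonist; peak minus trough fluorescence over baseline measured at the second addition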
MrgX1 agonist: activates human MrgX1 receptor signaling. Q96LB2. AID 588627. MrgX1-HEK293 cells, Fluo-4 calcium fluorescence, agonist mode; hits give high values. 0.44% of 310,000 active. B-score at 10 µM;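 active means calcium response B-score plate-corrected fluorescence ratio at least 3 library SD, with starting fluorescence B-score inside 5 SD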
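Test system: HEK293 cells stably expressing human MrgX1 receptor; amount: 15,000 cells per well; doses: compound delivered in addition one of three; times: overnight plating before 1 h dye loading; detection: Fluo-4 NW calcium-flux fluorescence, kinetic read; read-out basis: B-scored fluorescence response ratio; controls: positive and negative controls per plate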
RGS4 inh: inhibitors of human RGS4; 0.45% of 310,000 active; HEK293 M3R/RGS4 inducible, Fluo-4 calcium flux; hits give high values; triggered by carbachol at its EC20; B-score at 10 µM; P49798;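 active means B-score, a plate-corrected calcium signal, over three deviations above library mean, with baseline fluorescence within five deviations of library mean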;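 further: RGS4 expression induced by doxycycline in cells with stable M3 receptor; B-score is computed from the integrated fluorescence ratio over baseline after carbachol; higher B-score means a larger calcium signal and so more RGS4 inhibition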
Target sequence (P49798 whole entry, looked up): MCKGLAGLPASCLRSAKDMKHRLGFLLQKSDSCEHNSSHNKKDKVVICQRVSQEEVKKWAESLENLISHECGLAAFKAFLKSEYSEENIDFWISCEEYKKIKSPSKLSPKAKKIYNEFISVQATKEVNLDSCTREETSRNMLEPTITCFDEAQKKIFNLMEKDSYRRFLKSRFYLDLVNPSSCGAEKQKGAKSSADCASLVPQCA
The depositor's hits bear a star; i = inactive; . = no result given; ! = not confirmed by another sample.

SMILES | RGS4 pot | MrgX1 antagonist | MrgX1 PAM | MrgX1 agonist | RGS4 inh
CCCN1CCN(CCCNC(=O)C2CCCN(c3nc4ccc(OCC)cc4s3)C2)CC1 (stereo not drawn) | i | i | i | i | i
COC(=O)c1ccc(NC(=S)Nc2ccc(O)cc2)cc1 | i | i | i | i | i
CNC(=O)n1cc(C)c(-c2cccs2)n1 | i | i | i | i | i
CNC(=O)COC(=O)/C=C/c1cccs1 | i | i | 6.5* | i | i
CN(CC(=O)Nc1ccccc1Cl)C(=O)COC(=O)C1CCN(c2ccc(C(F)(F)F)cn2)CC1 | i | i | i | i | i
CCOc1ccccc1Oc1cn[nH]c1-c1ccc(O)cc1O | i | i | i | i | i
CCc1ncc(CN2CCCC(C(=O)Nc3ccc(-c4cscn4)cc3)C2)cn1 (stereo not drawn) | i | i | i | i | i
COc1ccc2nc(C)cc(N/N=C/c3cccc(OC)c3O)c2c1 | -11* | i | i | i | i
CS(=O)(=O)N1c2ccccc2[C@]2(Br)C[C@H]3C(=O)N[C@@H](Cc4ccccc4)C(=O)N3[C@H]12 | i | i | i | i | i
Cc1ccc(-c2c(C#N)c(N)nc3c2CCCCC3)o1 | i | i | i | i | i
Fc1c(F)c(-n2nnc3ccccc32)c(F)c(F)c1Cl | i | i | i | i | i
COc1cccc(NC(=O)c2cc3ccccc3o/c2=N\O)c1 | i | i | i | 27* | i
O=C(Cn1nc(Br)nc1Br)c1ccccc1 | i | i | i | i | i
CCOc1ccnc2c1c(=O)n(Cc1cc(OC)cc(OC)c1)c(=O)n2C | i | i | i | i | i
COc1ccc(C(=O)N2CCCc3ccccc32)cc1 | i | i | i | i | i
Cc1nnc(N2C(=O)C(O)=C(C(=O)c3ccco3)C2c2ccc(F)cc2)s1 (stereo not drawn) | i | i | i | i | i
Cc1sc2nc(CSc3cccc(C(F)(F)F)c3)[nH]c(=O)c2c1C | i | -5.1* | i | i | i
COc1cc(/C=N/NC(=O)Cc2ccc(Br)cc2)cc(OC)c1O | i | i | 7.5* | i | i
CCC(C)Sc1ccc(-c2nc3ccc(C)cn3c2NCc2ccccc2)cc1OC (stereo not drawn) | -8.6* | i | i | i | i
COc1cc2ccccc2cc1C(=O)N(CCN(C)C)c1nc2c(OC)ccc(OC)c2s1 | i | i | 8.8* | i | i
O=C1c2ccccc2C(=O)N1c1ncn[nH]1 | i | i | i | i | i
CN(c1ccccc1)c1ccc(/C=C(\CCC(=O)O)c2nc3ccccc3s2)cc1[N+](=O)[O-] | i | -7.4* | i | i | i
COC1=C/C(=C/c2c(N)n3c(nc2=O)sc2cc(S(C)(=O)=O)ccc23)C=CC1=O | i | i | 10* | i | i
CS(=O)(=O)c1nsc2nc(=O)c(/C=C3\C=Nc4ccccc43)c(N)n12 | i | i | i | i | i
CS(=O)(=O)N(CC(=O)NCc1ccncc1)C1CCCCC1 | i | i | i | i | i
SMILES | RGS4 pot | MrgX1 antagonist | MrgX1 PAM | MrgX1 agonist | RGS4 inh
Cc1ccc(-c2nnn(CC(=O)N(c3cccc(F)c3)C(C(=O)NC3CCCC3)c3ccco3)n2)o1 (stereo not drawn) | i | -6.6* | i | i | i
CCC(C)Sc1cc(-c2nc3ccc(C)cn3c2NCc2ccccc2)ccc1OC (stereo not drawn) | i | i | i | i | i
CCS(=O)(=O)C1=NSC2=NC(=O)/C(=C\c3ccc(OC(=O)c4ccco4)cc3)C(=N)N21 | i | i | 19* | i | i
O=C(NC(=S)Nc1ccc(Cl)cn1)c1cc([N+](=O)[O-])ccc1N1CCOCC1 | i | i | i | i | i
N#C/C(=C\c1ccc(O)c(O)c1)S(=O)(=O)c1ccccc1 | i | i | 14* | i | i
S=C1N(c2ccccc2)C(c2ccc(Cl)cc2)N2CCCN12 (stereo not drawn) | -7.2* | i | i | i | i
CCCCCn1nc(C(=O)OCC(=O)c2c(N)n(C)c(=O)n(C)c2=O)c2ccccc2c1=O | i | i | i | i | i
CCOc1cc(/C=C2/C(=N)N3N=C(CC)SC3=NC2=O)ccc1OC(=O)c1ccco1 | i | i | i | 34* | i
CSC1=N/C(=C\c2ccc(C)cc2)C(=O)S1 | i | i | 16* | i | i
Cc1ccc(S(=O)(=O)c2cc3ccccc3oc2=O)cc1 | i | i | i | i | i
CC(NS(=O)(=O)c1ccc2c(c1)C(C)(C)C(=O)N2C)c1ccccc1 (stereo not drawn) | i | i | i | i | i
Cc1ccc(-c2cc(C(=O)N3CCN(c4ncccn4)CC3)c3ccccc3n2)cc1 | i | i | i | i | i
CCc1noc(C)c1C(=O)NNC(=O)c1ccccc1F | i | i | i | i | i
COC(C(=O)Nc1ccnn1C1CCN(Cc2ccc(Cl)s2)CC1)c1ccccc1 (stereo not drawn) | i | i | i | i | i
CNc1ccc(Br)cc(C(=O)/C=C/c2cccc(OC)c2OC)c1=O | i | -4.8* | i | i | i
O=S(=O)(Nc1ccc(Cl)cc1)c1ccc(N2CCOCC2)c(NC(=S)NCCN2CCOCC2)c1 | i | i | i | i | i
C1=C(c2ccccc2)Nc2ncnn2C1c1ccccc1 (stereo not drawn) | i | i | 8.2* | i | i
CC(=O)Nc1ccc(-c2csc(-c3cccnc3)n2)cc1 | i | i | i | i | i
N#Cc1c(-c2ccccc2Cl)cc(-c2ccccc2)nc1Br | -7.3* | i | i | i | i
CSc1ccc2c(c1)C(N1CCN(C)CC1)Cc1ccccc1S2 (stereo not drawn) | -7.4*! | i | i | i | i
CSc1nc(-c2ccccc2)nn1C(=O)c1ccccc1 | i | i | i | i | i
Cc1ccc2c(c1)N(CC(=O)NCC1CCCO1)C(=O)C(C(C)C)O2 (stereo not drawn) | i | i | i | i | i
COc1ccc(N(C(=O)CNC(=O)c2ccco2)C(C(=O)NCC2CCCO2)c2ccc(OC)c(OC)c2)cc1 (stereo not drawn) | i | i | i | i | i
CC(=O)Nc1ccc(C(=O)CSc2nnnn2C2CCCC2)cc1 | i | i | i | i | i
COc1cc(/C=N/NC(=O)c2cc3c(ccc4ccccc43)o2)cc(OC)c1O | -7.3* | i | i | i | i
O=[N+]([O-])c1ccc(N2CCN(C(=S)Nc3ccccc3)CC2)cc1 | i | i | 7.5* | i | i
